Screens deposited in PubChem by several laboratories.
This is a sample that favours compounds with a hit; in the whole collection about 1.4% have one here.
KLK5 inh: human KLK5 protease inhibitors, primary screen, biochemical, 1536-well | hit rate 0.59% among 210,000 | AID 873, 2007 | Kallikrein-5 (Homo sapiens), Q9Y337 | inhibition, % at 5 µM | recombinant hK5, fluorogenic AMC substrate cleavage;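 active means inhibition of 40% or more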
Target sequence (Q9Y337 67-293 limits assumed): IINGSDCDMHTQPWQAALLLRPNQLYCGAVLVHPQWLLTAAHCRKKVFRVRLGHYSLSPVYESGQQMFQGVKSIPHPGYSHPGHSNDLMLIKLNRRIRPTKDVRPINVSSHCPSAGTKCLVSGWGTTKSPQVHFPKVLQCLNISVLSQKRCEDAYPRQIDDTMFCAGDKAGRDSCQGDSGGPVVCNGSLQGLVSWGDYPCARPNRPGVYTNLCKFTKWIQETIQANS
FXIIa inh 1536: human FXIIa protease inhibitors, primary screen, biochemical, 1536-well. hit rate 0.3% among 220,000. inhibition, % at 5 µM. purified FXIIa, Boc-QGR-AMC fluorogenic substrate, 2 h. Coagulation factor XII (Homo sapiens), P00748; in the data active means inhibition above about 40%
thrombin 1536: human alpha-thrombin inhibitors, primary screen, counter-screen for coagulation protease inhibitor project, biochemical, 1536-well, fluorogenic AMC substrate | Prothrombin (Homo sapiens), P00734 | Boc-VPR-AMC fluorogenic substrate cleavage | inhibition, % at 5 µM | hit rate 0.26% among 220,000 | AID 1046, 2008;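 active means inhibition at or above 40%; inactive means inhibition below 40%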
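Test system: human alpha-thrombin; medium: pH 7.5 Tris-saline with Tween 20; times: reaction at room temperature; signal: AMC fluorescence at 355 nm excitation and 460 nm emission; also added: Boc-VPR-AMC substrate, 15 µM final; dosing: one concentration per compound, 5 µM, with 0.2% DMSO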
FXIa inh 1536: human FXIa protease inhibitors, primary screen, biochemical, 1536-well; purified FXIa, Boc-Glu-Ala-Arg-AMC fluorogenic substrate; inhibition, % at 5 µM; hit rate 0.14% among 220,000; Coagulation factor XI (Homo sapiens), P03951;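 active means inhibition of at least 40%; inactive means inhibition below 40%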;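 further: fluorescence of freed AMC excited at 355 nm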
Calpain2 inh: inhibitors of pig calpain II, primary screen, biochemical, fluorogenic peptide substrate, 1536-well; hit rate 0.37% among 220,000; purified calpain II, 30 min; inhibition, % at 16 µM; AID 1236, 2008;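 active means inhibition above about 50%, limit read from the data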
Hits are given with their value; n = inactive; x = no result shown.

SMILES	KLK5 inh	FXIIa inh 1536	thrombin 1536	FXIa inh 1536	Calpain2 inh
CCc1ccc(S(=O)(=O)NCc2cn3c(C)csc3n2)s1	n	n	n	n	100.3
CCc1cccc(NC(=O)Cc2ccc([N+](=O)[O-])cc2)c1	51.5	n	n	40.9	n
COc1cc(S(=O)(=O)Nc2ccc(Br)cc2)ccc1N	x	n	n	n	n
CCC(=O)Nc1cccc(C(=O)OCc2cccc([N+](=O)[O-])c2)c1	68.2	n	40.8	n	n
Cc1onc(C(=O)Nc2cccnc2Cl)c1[N+](=O)[O-]	n	n	n	n	n
O=C(COc1ccc(S(=O)(=O)Nc2ccccc2)cc1)N1CCOCC1	n	n	53	n	n
COc1cccc(C2CC(c3ccc(F)cc3)Nc3nc(N)nn32)c1 (stereo unspecified)	52.6	n	n	n	n
O=S(=O)(c1cc(Cl)ccc1Cl)N1CCCC1	n	n	n	n	n
CCCC1C(C#N)=C(N)Oc2cc(C)n(C)c(=O)c21 (stereo unspecified)	n	n	n	n	n
CCCN1CCC(NCc2cn(C)nc2-c2ccc(Oc3ccccc3)cc2)CC1	45	n	n	n	n
COC(=O)c1ccccc1NC(=O)N1CCN(S(=O)(=O)c2ccc(Cl)cc2)CC1	102	n	n	n	n
O=[N+]([O-])c1cc(/C=N/n2cnnc2)ccc1N1CCCC1	n	n	n	n	62.1
CCS(=O)(=O)NCC(c1cccnc1)N1CCN(c2ccc(OC)cc2)CC1 (stereo unspecified)	n	n	n	n	63
COC(=O)c1ccccc1NC(=O)c1ccnn1C	x	n	n	n	n
Cc1ccc(C(C)C)c(OCc2nc(-c3nonc3N)no2)c1	53.9	n	n	n	n
COC(=O)c1cccc(NC(=S)Nc2cc(Cl)ccc2OC)c1	x	n	n	n	n
CCc1nnc(N/N=C/c2c(C)[nH]c3ccccc23)n1N	n	n	n	n	n
COc1ccc(N(C(C)C(=O)N/N=C/c2cccnc2)S(C)(=O)=O)cc1 (stereo unspecified)	x	n	n	n	n
Cc1cc(C)nc(-n2nc(C)cc2Nc2ccccc2)n1	54	n	104	n	n
Cc1ccc(NC(=O)c2ccc(N/N=C/c3cccc(O)c3)c([N+](=O)[O-])c2)cc1	n	n	n	n	n
Cc1cc(C)n2nc(S(=O)(=O)N(C)c3ccccc3)nc2n1	55	n	n	n	n
CCn1c(SCC(=O)N/N=C(\C)c2ccco2)nnc1-c1ccccc1	n	n	n	n	n
CC1Cn2c(nnc2-c2ccccc2O)S1 (stereo unspecified)	n	n	n	n	n
O=C(NCc1ccccc1)NC(=O)c1ccncc1	40	n	n	n	n
CCOC(=O)CNC(=O)Cn1cnc2c(nnn2-c2ccc(F)cc2)c1=O	45	n	n	n	n
SMILES	KLK5 inh	FXIIa inh 1536	thrombin 1536	FXIa inh 1536	Calpain2 inh
O=C(NCCCn1ccnc1)c1cc(-c2cccc(O)c2)on1	n	n	n	n	n
COC(=O)c1cccc(NS(=O)(=O)c2ccc(OC)c(OC)c2)c1C	n	49.6	n	n	n
CC(C)CCn1cnc2c(oc3nc4c(cc32)CCCC4)c1=O	n	n	n	n	n
CC(=O)CCCCn1cnc2c1c(=O)n(C)c(=O)n2C	x	x	x	x	n
O=C(CSc1nnc(Cn2nnc(-c3ccccc3)n2)n1-c1ccccc1)Nc1ccc(F)cc1	85.4	n	69.1	n	n
CC(C)C[C@H](NC(=O)c1nc[nH]c1C(=O)N(C)Cc1ccccc1)C(=O)OCc1ccccc1	n	n	n	n	n
O=C(CN1C(=O)c2cccc3cccc1c23)NCc1ccc2c(c1)OCO2	41.3	104.7	n	n	n
O=C(N/N=C\c1cccc([N+](=O)[O-])c1O)C1COc2ccccc2O1 (stereo unspecified)	54.9	n	n	n	n
COc1cccc(N2CCCn3c2nc2c3c(=O)n(CCN3CCOCC3)c(=O)n2C)c1	n	n	n	n	n
O=C(CN(Cc1ccco1)C(=O)CNS(=O)(=O)c1ccccc1)NCc1ccccc1	n	n	n	n	n
O=C(Nc1cccc(-c2nnc(-c3ccco3)o2)c1)c1ccccc1	n	n	n	n	78.7
